Data on 96 compounds can be found in ChEMBL document CHEMBL4513216, “Probing the Open Global Health Chemical Diversity Library for Multistage-Active Starting Points for Next-Generation Antimalarials” (ACS Infect Dis, 2020).

A short description of this data set: Toxicity liver stage against HepG2, at 10uM. The data set is classed as cell-based. The conditions noted are these: human, HepG2-A16-CD81EGFP cells; read-out: INHIBITION
More on the design: test concentration 10 uM, cell line HepG2-A16-CD81EGFP. In short, it runs like this:
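Uninfected HepG2-A16-CD81EGFP cells, 3 × 10^3 per well, 1536-well, plated on prespotted compound at 10 μM final, parasite-free screening media added to match infected plates; puromycin 10 μM positive, DMSO 0.5% negative; run in parallel with 48 h PbLuc assay at 37 °C, 5% CO2; viability by CellTiter-Glo luminescence, normalized to controls.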

For `Cc1cc(C(N)=O)ccc1NC(=O)c1nc(N2CCCCC2)ncc1Cl`, the cytotoxicity at 10 µM is -13.9%.

In the case of `O=S(=O)(c1cccnc1)N1CCN(CCn2ccnc2)CC1`, the cytotoxicity at 10 µM was -31.2%.

As for `CCS(=O)(=O)CCNc1nc(C2CCCC2)nc2c1cnn2C`, the cytotoxicity at 10 µM came to 9.35%.

On to `O=C(CCCc1ccccn1)N1CCOc2ccc(F)cc21`, for which the cytotoxicity at 10 µM is 9.81%.

In the case of `Cc1cc(C)n(CC2CCCN2C(=O)c2cnc3n[nH]c(C)c3c2)n1` (stereo unspecified), the cytotoxicity at 10 µM was -2.61%.

On to `Cc1cnc(C)c(N2CCC(Cc3ccccc3Cl)(C(=O)O)CC2)n1`, for which the cytotoxicity at 10 µM turned out to be 3.4%.

Consider `COc1ccc(CCC(=O)N2CCCC(n3cncn3)C2)cc1` (stereo unspecified), for which the cytotoxicity at 10 µM is -21%.

Regarding `CCn1cc(CN2CCCN(C3Cc4ccccc4C3)CC2)cn1`, the cytotoxicity at 10 µM is 2.66%.

On to `Cc1cc(C)c(CNC(=O)N2CCN(c3cnccn3)CC2)c(=O)[nH]1`, for which the cytotoxicity at 10 µM is -2.58%.

Turning to `O=C(Cn1cc(I)cn1)N1CCOCC1`, the cytotoxicity at 10 µM is -10.2%.

`CCS(=O)(=O)CCNC(=O)C1(c2cccc(Cl)c2)CC1`: the cytotoxicity at 10 µM is -4%.

`Cc1cccc(CN2C[C@@H](CN3CCCN(C)CC3)[C@@H](CO)C2)n1`: the cytotoxicity at 10 µM was -7.57%.

For `Clc1cncc(NCc2cccc(OCCN3CCOCC3)c2)n1`, the cytotoxicity at 10 µM stood at 9.71%.

As to `CNS(=O)(=O)c1cc(C)c2[nH]c(=O)cc(C)c2c1`, the cytotoxicity at 10 µM was -7.76%.

`CCCc1nc(CNc2cccc(C(=O)N3CCCC(O)C3)c2)no1` (stereo unspecified): the cytotoxicity at 10 µM is -5.35%.

As to `NCC1CCC(C(NC(=O)CC2CCCCC2)c2ccccn2)CC1` (stereo unspecified), the cytotoxicity at 10 µM is -7.19%.

Take `CCOCCNC(=O)c1cc(Br)c2c(c1)OCCO2`: the cytotoxicity at 10 µM was found to be 1.41%.

For the compound `CC(C)CCC(=O)N1CCN(C(=O)c2ccc3nccn3c2)CC1`, the cytotoxicity at 10 µM is 7.42%.

Turning to `O=C1O[C@@H]2CN(Cc3cccc(O)c3)C[C@@H]2N1CCCN1CCOCC1`, the cytotoxicity at 10 µM amounted to 0.476%.

Regarding `O=C(Nc1cnc2n1CCCC2)C1CCCN1C1CCNCC1` (stereo unspecified), the cytotoxicity at 10 µM was determined as 11.6%.

Regarding `O=C(c1cnn2c(-c3ccco3)ccnc12)N1CCCCCC1`, the cytotoxicity at 10 µM stood at 14.4%.

For `CS(=O)(=O)N1CCC(c2nnc3ccc(C(=O)NC4CCC4)cn23)C1` (stereo unspecified), the cytotoxicity at 10 µM was 3.6%.

As for `COc1c(CNC2CCc3cc(F)ccc32)c(C(C)C)nn1C` (stereo unspecified), the cytotoxicity at 10 µM was 1.16%.

For the compound `Fc1ccc(CN2CCCC2Cn2cccn2)c2ncccc12` (stereo unspecified), the cytotoxicity at 10 µM was -5.11%.

For `CCOc1ccc(OCCN2CCC(N3CCNC3=O)CC2)cc1`, the cytotoxicity at 10 µM was 41.3%.

For `Cc1ccc(C(=O)N2CCCC(c3cc(C(F)(F)F)[nH]n3)C2)o1` (stereo unspecified), the cytotoxicity at 10 µM was found to be 5.77%.

For the compound `Cc1cc(C(=O)N[C@H](C)c2onc(C)c2C(=O)O)c(C)o1`, the cytotoxicity at 10 µM is 3.82%.

Consider `O=C(CSc1ccccc1)N1C[C@@H]2CC[C@H]1CN(Cc1ccncc1)C2`, for which the cytotoxicity at 10 µM is -0.143%.

In the case of `O=C(NCC1CCOC1)c1csc(-c2ccco2)n1` (stereo unspecified), the cytotoxicity at 10 µM is -6.49%.

Consider `CC1CN(C)CCN1C(=O)NCCCn1ccnc1` (stereo unspecified), for which the cytotoxicity at 10 µM was -45.5%.

Regarding `CCCS(=O)(=O)N1CC[C@@H]2[C@@H]1CC(=O)N2Cc1csc(C)n1`, the cytotoxicity at 10 µM is -134%.

With `NC(=O)c1cnc(NCC(=O)NCc2ccccc2)c(Cl)c1`, the cytotoxicity at 10 µM stood at 3.89%.

Regarding `COc1cccc2[nH]cc(CCNC(=O)N3CCCC3CO)c12` (stereo unspecified), the cytotoxicity at 10 µM is -10.1%.

For the compound `O=C([C@H]1CCCO1)N1CCC2(CCCN(CCOc3ccccc3)C2)C1` (stereo partly specified), the cytotoxicity at 10 µM was -3.25%.

Consider `Cc1csc(C2(NCc3nc(-c4ccco4)no3)CCCC2)n1`, for which the cytotoxicity at 10 µM stood at 3.18%.

Regarding `Cc1noc(C)c1CNC1CCN(c2ccccc2OC(F)F)C1` (stereo unspecified), the cytotoxicity at 10 µM amounted to 9.5%.

On to `CCc1cccc(N2CCC(NC(=O)c3ccoc3C)CC2)c1`, for which the cytotoxicity at 10 µM is -10.8%.

Turning to `N#Cc1ccnc(N2CCN(CC(O)c3ccc(F)c(F)c3)CC2)c1` (stereo unspecified), the cytotoxicity at 10 µM was determined as 2.8%.

With `CN(Cc1c[nH]nc1-c1ccc(F)cc1F)Cc1nccn1C`, the cytotoxicity at 10 µM was found to be 2.5%.

On to `O=S(=O)(c1cccc(Cl)c1)N1CCCC(Cn2cncn2)C1` (stereo unspecified), for which the cytotoxicity at 10 µM is -7.21%.

In the case of `c1ccc2oc(N3CCC(c4nncn4C4CC4)CC3)nc2c1`, the cytotoxicity at 10 µM was found to be 12.7%.

With `CCn1ccnc1CNCC1CCCN1c1cc(NC)ncn1` (stereo unspecified), the cytotoxicity at 10 µM turned out to be 3.37%.

In the case of `CC(NC(=O)c1cccs1)C(=O)NS(=O)(=O)c1cccc(C#N)c1` (stereo unspecified), the cytotoxicity at 10 µM was -7.23%.

As for `Cn1ccc(C(=O)N2CCC(Cc3cccc4cccnc34)C2)n1` (stereo unspecified), the cytotoxicity at 10 µM is 2.16%.

In the case of `O=C1OCCN1c1cccc(CNS(=O)(=O)Cc2ccc(F)cc2)c1`, the cytotoxicity at 10 µM is 4.77%.

Consider `O=C(COC1CCCCC1)N1CCCC(n2ccnc2)C1` (stereo unspecified), for which the cytotoxicity at 10 µM is -19.7%.

For `CC(C)(C)n1nc(C2CC2)cc1C(=O)NCC1(C(N)=O)CCOCC1`, the cytotoxicity at 10 µM is -11.1%.

Take `CCc1cccc(N2CCC(NC(=O)C3CCCO3)CC2)c1` (stereo unspecified): the cytotoxicity at 10 µM is -14.3%.

As to `Cc1nc(C)n(CC2CCCN2Cc2nc(-c3cccs3)no2)n1` (stereo unspecified), the cytotoxicity at 10 µM is -4.02%.

As to `Cc1nc(CN2CC[C@H]3[C@@H]2CCC(=O)N3c2cnn(C)c2)cs1`, the cytotoxicity at 10 µM came out at 11.3%.

On to `O=C1NC[C@H]2CN(C3CCOCC3)CCN12`, for which the cytotoxicity at 10 µM is -1.95%.

Consider `Cc1ccc(N2CC[C@@H](NC(=O)c3cnccn3)[C@H](O)C2)nn1`, for which the cytotoxicity at 10 µM is -6.79%.

`Cc1ccc(NCc2cccc3cn[nH]c23)cc1OC1CCOC1` (stereo unspecified): the cytotoxicity at 10 µM was 1.44%.

On to `Cc1c(S(=O)(=O)N(CCc2ccccc2)Cc2ccn(C)n2)cnn1C`, for which the cytotoxicity at 10 µM was 3.82%.

As for `CCc1cc(-c2cc[nH]n2)nc(N2CCCC2)n1`, the cytotoxicity at 10 µM was 0.255%.

Turning to `CCOCc1cnc2n1CCN(C(=O)Cc1ccco1)C2C` (stereo unspecified), the cytotoxicity at 10 µM came out at 3.53%.

On to `Cc1nnc2n1CC(CNCc1nc(-c3ccsc3)no1)CC2` (stereo unspecified), for which the cytotoxicity at 10 µM was -4.68%.

With `CN(Cc1cnn(C)c1)C(=O)NCc1csc(Br)c1`, the cytotoxicity at 10 µM is 0.568%.

As for `CCC1(C)Cc2ccccc2-c2nc(NCCCO)nc(O)c21` (stereo unspecified), the cytotoxicity at 10 µM was 5.42%.

With `CC(C)C1CN(S(=O)(=O)N2CCCC2)CCCN1Cc1ccc(F)cc1` (stereo unspecified), the cytotoxicity at 10 µM worked out at 7.2%.

`CC(=O)N1CCN(C(=O)NCc2ccccc2Cn2ccnc2)CC1`: the cytotoxicity at 10 µM was 0.243%.

Consider `COc1ccc(S(=O)(=O)NCCC(O)c2cc(C)oc2C)c(C)c1` (stereo unspecified), for which the cytotoxicity at 10 µM was -0.165%.

`CCS(=O)(=O)N1CCC2(CN(c3cc(OC)ncn3)C2)C1`: the cytotoxicity at 10 µM was determined as 0.325%.

For `CCCOc1cccc(OCc2ccon2)c1`, the cytotoxicity at 10 µM is -4.9%.

In the case of `CS(=O)(=O)c1ccc(CNC(=O)N2CCC(C(N)=O)C2)cc1` (stereo unspecified), the cytotoxicity at 10 µM was -8.03%.

Regarding `Cc1cc(C)c2ncc(C#N)c(N3CCS(=O)(=O)CC3)c2c1`, the cytotoxicity at 10 µM is -8.17%.

On to `Cc1cnc(CN2CCN(c3ccc4nncn4n3)C(C)C2)cn1` (stereo unspecified), for which the cytotoxicity at 10 µM was -2.21%.

As to `O=C(CCn1ccc2ncccc2c1=O)N1CCCC1`, the cytotoxicity at 10 µM is -1.93%.

Regarding `Cc1nn(C)c(N(C)C)c1CNCc1ccc(OCC(N)=O)cc1`, the cytotoxicity at 10 µM came out at 1.25%.

For `COc1ccccc1CCN1CCCC(CN(C)Cc2ccc(C)o2)C1` (stereo unspecified), the cytotoxicity at 10 µM is -0.813%.

`COc1ccc(-c2noc([C@@H]3C[C@@H](O)CN3C3CCOCC3)n2)cc1`: the cytotoxicity at 10 µM is -1.7%.

Regarding `COc1cccc(NC(=O)CN2CCN(S(C)(=O)=O)CC2)c1`, the cytotoxicity at 10 µM was -1%.

As for `Cc1n[nH]c2c1C(c1cc(F)cc(F)c1)SCC(=O)N2` (stereo unspecified), the cytotoxicity at 10 µM stood at 2.03%.

In the case of `Cc1cccc(NC(=O)C(C)Oc2ccc3c(c2)OCO3)n1` (stereo unspecified), the cytotoxicity at 10 µM is -9.25%.

On to `O=C(CCc1cccnc1)Nc1ccc(OCC2CCOCC2)cc1`, for which the cytotoxicity at 10 µM is -6.01%.

With `O=C(COCC1CC1)Nc1cc(-c2ccc(Br)s2)n[nH]1`, the cytotoxicity at 10 µM is -155%.

Take `CCC[C@H]1CN(CCS(C)(=O)=O)C[C@@H]1NC(=O)Cn1cc(C)cn1`: the cytotoxicity at 10 µM worked out at 2.72%.

Turning to `Fc1cnccc1CN1CCCC2(CCN(c3ncccn3)CC2)C1`, the cytotoxicity at 10 µM is -112%.

For the compound `Cc1nnc2n1CCN(Cc1csc(Cc3ccccc3)n1)C2`, the cytotoxicity at 10 µM is -9.41%.

Take `C[C@@H]1CN(C2(C(=O)N3CC[C@H](O)C3)Cc3ccccc3C2)C[C@H](C)O1`: the cytotoxicity at 10 µM was -5.19%.

Regarding `O=C1CCCCCN1Cc1ncnn1Cc1c(F)cccc1Cl`, the cytotoxicity at 10 µM amounted to 2.14%.

Take `CC(C)CCc1noc(CN2CCCN(C(=O)c3ccco3)CC2)n1`: the cytotoxicity at 10 µM is -7.06%.

As to `O=C(C1CCOC1)N1C[C@H]2CN(Cc3ccccn3)C[C@H]2C1` (stereo partly specified), the cytotoxicity at 10 µM is 1.03%.

On to `O=C(NCc1cccc(C(F)(F)F)c1)C(c1cccnc1)N1CCCC1` (stereo unspecified), for which the cytotoxicity at 10 µM came to 6.63%.

For `CC(C)c1nc2c(n1C)CCN(Cc1cccc(OCC(N)=O)c1)C2`, the cytotoxicity at 10 µM is -7.24%.

For `Cc1c(NC(=O)N(C)CCn2cnnc2)cccc1OC1CCCC1`, the cytotoxicity at 10 µM was -0.509%.

On to `Cc1ccc(NC2CCCN(C3Cc4ccccc4C3)C2)nn1` (stereo unspecified), for which the cytotoxicity at 10 µM is -2.38%.

As for `Cc1ccc(CN2C[C@@H]3CN(c4ncccn4)C[C@@H]3C2)cc1`, the cytotoxicity at 10 µM was -2.02%.

With `CCc1cc(N2CCC(NCc3ccc(C)o3)CC2)ncn1`, the cytotoxicity at 10 µM was 2.84%.

For the compound `Cc1ccc(S(=O)(=O)N2C[C@H]3C[C@H](NC(=O)c4cnn(C)c4)[C@H]3C2)cc1`, the cytotoxicity at 10 µM stood at 76.4%.

Turning to `CCn1ccnc1CN1CCCC1C(=O)Nc1nccs1` (stereo unspecified), the cytotoxicity at 10 µM is -6.7%.

Turning to `CN(Cc1nnc(C2CC2)n1C)S(=O)(=O)c1ccc(F)c(C#N)c1`, the cytotoxicity at 10 µM was found to be 18.4%.

As for `CCc1ccc(C(=O)N2CCN(CCO)CC2)o1`, the cytotoxicity at 10 µM is -5.22%.

Turning to `Cc1csc(CNC(=O)N(C)Cc2ccc3c(c2)OCCO3)n1`, the cytotoxicity at 10 µM stood at 5.38%.

As for `Cc1ccc(C(=O)N2C[C@H]3CCC[C@@]3(COCc3ccncc3)C2)cn1`, the cytotoxicity at 10 µM was 6.64%.

Consider `CS(=O)(=O)N1CCC(c2cnc(-c3cn[nH]c3)cn2)CC1`, for which the cytotoxicity at 10 µM was found to be 3.64%.
